Measured values from paper PMC10287037 (European journal of medicinal chemistry, 2023).
Where two headings read alike, the source gives them in different places.

Legend:
VL51 cells [1] = test: p-histone H3 staining of mitotic cells by flow cytometry; assay type: cell-based, human; conditions: 24 h
Method in brief: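 VL51 lymphoma cells in RPMI-1640 with 20% FBS, penicillin-streptomycin-neomycin and 1% L-glutamine at 37 °C, 5% CO2. Seeded at 2.0×10^5 per well in 6-well plates, then treated 24 h at indicated concentrations. Harvested by centrifugation, fixed in 70% ice-cold ethanol, stained with anti-phospho-histone H3 antibody plus PI, and analysed by flow cytometry as % p-H3-positive (mitotic) cells.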

[2] = test system: PBL not stimulated with PHA; test: Cytotoxicity in resting human PBLs; assay type: cell-based; conditions: 72 h, read-out: IC50 (compound concentration required to inhibit cell growth by 50%)
Method in brief: (§1)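 Healthy-donor human PBLs; non-adherent cells at 5×10^5 cells/mL in growth medium. Proliferating cultures received PHA; resting cultures used the same density without PHA. Graded compound concentrations from 10 mM DMSO stocks. Viability by MTT after 72 h incubation. IC50 is the concentration inhibiting cell growth by 50%.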

VL51 cells [3] = test: Mitochondrial membrane potential; assay type: cell-based, human; conditions: 24 h, 0.5 and 1.0 μM, VL51, JC-1
Method in brief: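 VL51 lymphoma cells were grown in RPMI-1640 with 20% FBS, pen-strep-neomycin and 1% L-glutamine at 37 °C, 5% CO2. Cells were treated 24 h with test compound diluted from a 10 mM DMSO stock. They were then labelled with JC-1 and analysed by flow cytometry in the FL1 and FL2 channels.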

[4] = test system: A549, CCRF-CEM and VL51 cells; test: Apoptosis assay; assay type: cell-based, human; conditions: 48 h incubation; annexin-V/PI
Method in brief: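 A549, CCRF-CEM and VL51 cultured at 37 °C, 5% CO2; lymphoma line in RPMI-1640 with 20% FBS, pen-strep-neomycin and 1% L-glutamine. Test compound from 10 mM DMSO stock, several concentrations, 48 h. Annexin-V Fluos kit per manufacturer: annexin-V-FITC (FL1) and PI (FL3) by flow cytometry. Apoptotic % = annexin-V+ plus annexin-V/PI double-positive cells; mean ± S.E.M., three independent experiments.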

PBL stimulated with PHA = test: Cytotoxicity in PHA-stimulated human PBLs; assay type: cell-based; conditions: 72 h, read-out: IC50 (compound concentration required to inhibit cell growth by 50%)
Method in brief: as §1

tubulin = test: Inhibition of tubulin assembly; assay type: biochemical; conditions: compared with 3d / CA-4
[5] = test system: VL51 (marginal zone lymphoma, MZL) cells; test: MTT cell proliferation assay, VL51; assay type: cell-based; conditions: Homo sapiens, VL51, 72 h, bound stated
[6] = test system: non-Hodgkin lymphoma (NHL) cells HBL1, SU-DHL-10, MINO, VL51; test: MTT cell proliferation assay, panel of four NHL cell lines; assay type: cell-based, human; conditions: for reduction in the percentage of cellular proliferation: 1 μM, 72 h incubation, towards each cell line
leukemia cell lines = test: NCI five-dose screening, leukemia subpanel; assay type: cell-based, human; conditions: for GI50: Homo sapiens, read-out: GI50 values (range over subpanel)
Method in brief: (§2)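 Run by NCI. Prescreen at 10^-5 M across 60 human lines from nine tumour types: leukemia, NSCLC, colon, CNS, melanoma, ovarian, renal, prostate, breast. GI50 is the concentration inhibiting cell growth by 50%. MG_MID is the arithmetic mean GI50 over tested lines; where 50% inhibition was not reached, the highest tested concentration was used.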

colon cancer subpanel = test: NCI five-dose screening, colon cancer subpanel; assay type: cell-based, human; conditions: for GI50: Homo sapiens
Method in brief: as §2

renal cancer subpanel = test: NCI five-dose screening, renal cancer subpanel; assay type: cell-based; conditions: Homo sapiens, TK-10, read-out: GI50 (range over subpanel)
Method in brief: as §2

prostate cell lines = test: NCI five-dose screening, prostate subpanel; assay type: cell-based; conditions: Homo sapiens, read-out: GI50 values (range over subpanel)
Method in brief: as §2

[7] = test system: tubulin (colchicine site); test: Inhibition of [3H]colchicine binding to tubulin; conditions: 5 μM inhibitor; 0.5 μM tubulin, 5.0 μM [3H]colchicine

Row | IC50 [5] [nM] | SMILES | IC50 [2] [nM] | depolarization of the mitochondrial membrane (VL51 cells [3]) | induction of apoptosis [4] | IC50 (PBL stimulated with PHA) [nM] | reduction in the percentage of cellular proliferation [6] | GI50 (leukemia cell lines) [nM] | further results
1 |  | COc1ccc(Cn2cc3c(c2-c2ccccc2)CCCc2cnoc2-3)cc1 [3d, 8-(4-Methoxybenzyl)-7-phenyl-4,5,6,8-tetrahydropyrrolo[3’,4’:3,4]cyclohepta[1,2-d][1,2]oxazole] | > 10000 | slight depolarization of the mitochondrial membrane | induced apoptosis to a lesser extent | > 10000 |  |  | increase of mitotic cells (p-histone H3 positive) (VL51 cells [1]): did not observe a significant increase of mitotic cells
2 |  | COc1ccc(Cn2cc3c(c2-c2ccc(OC)cc2)CCCc2cnoc2-3)cc1 [3p, 8-(4-Methoxybenzyl)-7-(4-methoxyphenyl)-4,5,6,8-tetrahydropyrrolo[3’,4’:3,4]cyclohepta[1,2-d][1,2]oxazole] |  |  |  |  |  |  | fold less active on tubulin assembly (tubulin): about 4 fold
3 | < 500 | COc1ccc(Cn2cc3c(c2-c2cc(OC)c(OC)c(OC)c2)CCCc2cnoc2-3)cc1 [3u, 8-(4-Methoxybenzyl)-7-(3,4,5-trimethoxyphenyl)-4,5,6,8-tetrahydropyrrolo[3’,4’:3,4]cyclohepta[1,2-d][1,2]oxazole] | > 10000 | depolarization was extensive | massive apoptosis in a dose-dependent manner | > 10000 | higher than 50% | 350 to 1560 | calculated MG_MID for subpanel (leukemia cell lines; leukemia subpanel): 0.65 µM; GI50 (colon cancer subpanel; read-out: GI50 values (range over subpanel)): 390 to 1610 nM; calculated MG_MID for subpanel (colon cancer subpanel; colon cancer subpanel): 0.88 µM
4 | < 500 | COc1ccc(Cn2cc3c(c2-c2cc(OC)c(OC)c(OC)c2)CCCc2cnoc2-3)cc1N [3z, 2-Methoxy-5-((7-(3,4,5-trimethoxyphenyl)-5,6-dihydropyrrolo[3’,4’:3,4]cyclohepta[1,2-d]isoxazol-8(4H)-yl)methyl)aniline] | > 10000 | depolarization was extensive | massive apoptosis in a dose-dependent manner | > 10000 | higher than 50% | 300 to 650 | IC50 ([6]; Homo sapiens, 72 h, read-out: IC50 values (range over all four NHL cell lines)): 100 to 500 nM; GI50 (renal cancer subpanel): 360 to 840 nM; GI50 (colon cancer subpanel; HCC 2998, read-out: GI50 (range over subpanel)): 380 to 560 nM; GI50 (prostate cell lines): 430 to 840 nM
5 |  | COc1ccc(/C=C\c2cc(OC)c(OC)c(OC)c2)cc1O [CA-4, combretastatin A-4] |  |  |  |  |  |  | Inhibition of colchicine binding % Inhibition ± SD [7]: 98 ± 2%
